Data: ChEMBL document CHEMBL4340573, “New pyrazolopyrimidine derivatives as Leishmania amazonensis arginase inhibitors” (Bioorg Med Chem, 2019)
The source made the active and inactive calls. The calls are words filed in the database; no cut-off is given here.

Experiments:
[1] = biological target: Arginase (Leishmania amazonensis) (UniProt O96394); experiment: Inhibition of recombinant Leishmania amazonensis arginase expressed in Escherichia coli at 100 uM using L-arginine as substrate relative to control
Procedure, shortened: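 Recombinant LaARG was expressed in E. coli. Single-point screen: 100 µM compound with 50 mM L-arginine in 50 mM CHES, pH 9.5. DMSO stocks (70 mM) were diluted to 1 mM in deionized water before assay. Run in triplicate in two independent experiments.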

Arginase [2] = biological target: T1, Arginase (Leishmania amazonensis, UniProt O96394); experiment: Inhibition of recombinant Leishmania amazonensis arginase expressed in Escherichia coli using L-arginine as substrate
Procedure, shortened: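 Recombinant E. coli-expressed LaARG was run with L-arginine at 25, 50 and 100 mM separately. Inhibitor was 200 to 0.05 µM by 4-fold serial dilution, in triplicate in two independent experiments. IC50 came from nonlinear sigmoidal regression of log dose versus enzyme activity; reported IC50 values are at 50 mM substrate.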

[3] = (§1) Cytotoxicity against Swiss mouse peritoneal macrophages assessed as reduction in cell viability incubated for 48 hrs by MTT assay; assay type: cell-based, Peritoneal macrophage; conditions: Swiss, peritoneal macrophages, read-out: LC50
Procedure, shortened: (§2)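 Peritoneal cells harvested in RPMI 96 h after 3% thioglycolate (1 mL) in male Swiss mice (18-20 g). Plated at 10^5 cells/well in RPMI 1640 with 10% FBS and 2 mM glutamine. After 24 h, exposed to compound up to 200 µM, 48 h, 37 °C, 5% CO2. MTT 0.45 mg/mL added for 4 h, OD at 570. LC50 derived; at least 2 runs in triplicate.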

Leishmania amazonensis [4] = experiment: Antileishmanial activity against Leishmania amazonensis LTB0016 amastigotes assessed as induction of parasite morality at 30 uM incubated for 48 hrs by Alamar blue dye based assay relative to control; assay type: functional; conditions: LTB0016, 48 h
Procedure, shortened: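 Amastigotes purified by mechanical dissociation in RPMI from paw skin lesions of male Swiss Webster mice 30 days after subcutaneous infection with 10^6 amastigotes. Parasites at 10^6/well exposed 48 h at 32 °C, 5% CO2, with compound up to 30 µM (DMSO ≤0.6% final). Then 24 h with 10% AlamarBlue, OD read at 570-600 nm; pentamidine as reference.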

[5] = biological target: Arginase (Leishmania amazonensis) (UniProt O96394); experiment: Competitive inhibition of recombinant Leishmania amazonensis arginase expressed in Escherichia coli using 25 to 100 mM L-arginine levels
[6] = biological target: Arginase (Leishmania amazonensis) (UniProt O96394); experiment: Uncompetitive inhibition of recombinant Leishmania amazonensis arginase expressed in Escherichia coli assessed as dissociation constant for ternary complex enzyme-substrate-inhibitor using L-arginine as substrate by Dixon or Cornish-Bowden plot analysis
Procedure, shortened: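 Kinetics on recombinant LaARG used L-arginine at 25, 50 and 100 mM, each with three inhibitor concentrations. Points are the mean of three independent experiments run in duplicate. Mechanism came from linear-regression Dixon and Cornish-Bowden plots. Kis (ESI complex dissociation constant) was taken from the intersection of lines on the Cornish-Bowden plot.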

Peritoneal macrophage = experiment: as §1; assay type: cell-based; conditions: peritoneal macrophage, 48 h; procedure, shortened: as §2
Leishmania amazonensis [7] = experiment: Antileishmanial activity against Leishmania amazonensis LTB0016 amastigotes assessed as induction of parasite morality incubated for 48 hrs by Alamar blue dye based assay relative to control; assay type: functional, organism-based; conditions: LTB0016, 48 h
Procedure, shortened: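 Free amastigotes (LTB0016) were purified by mechanical dissociation in RPMI from paw skin lesions of male Swiss Webster mice 30 days after s.c. infection with 10^6 amastigotes. Parasites at 10^6/well were exposed to compounds up to 30 µM for 48 h at 32 °C in 5% CO2. AlamarBlue (10%) was then added for 24 h at 32 °C and OD read at 570-600 nm. Final DMSO was ≤0.6%.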

Arginase [8] = biological target: T1, Arginase; experiment: Non-competitive inhibition of Leishmania amazonensis arginase using L-arginine as substrate incubated for 15 mins

Work on NC(=S)NNc1ncnc2c1cnn2-c1ccc(Cl)cc1 yielded an inhibition [1] of 46%, an IC50 (Arginase [2]) of over 100 µM and a CC50 at 48 h [3] of over 200 µM. It also gave a mortality at 30 µM (Leishmania amazonensis [4]) of 20 to 30%.
For NC(=S)NNc1ncnc2c1cnn2-c1ccccc1, the inhibition [1] was 74.3%, the inhibition [5] was “inactive” and the IC50 (Arginase [2]) was 12 µM. The K [6] was 8.5 µM, the CC50 at 48 h [3] was over 200 µM and the mortality at 30 µM (Leishmania amazonensis [4]) was 20 to 30%.
For Cc1ccc(-n2ncc3c(NNC(N)=S)ncnc32)cc1, the inhibition [1] was 42.2%, the IC50 (Arginase [2]) was over 100 µM and the LC50 (Peritoneal macrophage) was “Nd(Insoluble)”.
Work on NC(=S)NNc1ncnc2c1cnn2-c1ccc(F)cc1 yielded an inhibition [1] of 36.4%, an IC50 (Arginase [2]) of over 100 µM and a CC50 at 48 h [3] of over 200 µM. It also gave a mortality at 30 µM (Leishmania amazonensis [4]) of 20 to 30%.
Work on N=C(N)c1ccc(OCCCCCOc2ccc(C(=N)N)cc2)cc1 [PENTAMIDINE] yielded a CC50 at 48 h [3] of 17.2 µM and an EC50 (Leishmania amazonensis [7]) of 0.8 µM.
In the case of N#Cc1ccc(-n2ncc3c(NNC(N)=S)ncnc32)cc1, the inhibition [1] is reported as 59.8%, the IC50 (Arginase [2]) is reported as 100 µM and the LC50 (Peritoneal macrophage) is reported as “Nd(Insoluble)”.
In the case of Cc1cc(NNC(N)=S)n2nc(C(F)(F)F)nc2n1, the IC50 (Arginase [8]) is reported as 16.5 µM, the Ki (Arginase [8]) is reported as 17 µM and the inhibition [1] is reported as 81%. It also gave an IC50 (Arginase [2]) of 16.5 µM, a K [6] of 17 µM and a CC50 at 48 h [3] of over 200 µM. The mortality at 30 µM (Leishmania amazonensis [4]) was 20 to 30%.
In the case of NC(=S)NNc1ncnc2c1cnn2-c1ccc(C(F)(F)F)cc1, the inhibition [1] is reported as 73.8%, the inhibition [5] is reported as “inactive” and the IC50 (Arginase [2]) is reported as 47 µM. For the same compound, the K [6] was 29 µM, the CC50 at 48 h [3] was over 200 µM and the mortality at 30 µM (Leishmania amazonensis [4]) was 20 to 30%.
